# How the values were obtained:
# RAW264.7 [1] = experiment: Inhibition of LPS-induced TNF-alpha secretion in mouse RAW264.7 cells at 10 uM pretreated for 2 hrs prior to LPS addition measured after 22 hrs by ELISA; type: functional
# In short: (§1)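 RAW 264.7 macrophages seeded at 4.0 × 10^5/plate overnight (37 °C, 5% CO2), pretreated 2 h with 10 μM compound (omeprazole as comparator), then LPS 0.5 μg/mL for 22 h. TNF-α and IL-6 in medium measured by ELISA, normalized to total cellular protein.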
# RAW264.7 [2] = experiment: Inhibition of LPS-induced TNF-alpha secretion in mouse RAW264.7 cells pretreated for 2 hrs prior to LPS addition measured after 22 hrs by ELISA; type: functional, cell-based
# In short: (§2)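 Dose–response for IC50. RAW264.7 cells were seeded at 1.2 × 10^6/plate overnight at 37 °C, 5% CO2. They were pretreated 2 h with 1.0, 5.0 or 10 μM compound, then given LPS 0.5 μg/mL for 22 h. Medium TNF-α or IL-6 was quantified by ELISA and normalized to total protein.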
# RAW264.7 [3] = experiment: Inhibition of LPS-induced IL-6 secretion in mouse RAW264.7 cells at 10 uM pretreated for 2 hrs prior to LPS addition measured after 22 hrs by ELISA; type: functional; in short: as §1
# RAW264.7 [4] = experiment: Inhibition of LPS-induced IL-6 secretion in mouse RAW264.7 cells pretreated for 2 hrs prior to LPS addition measured after 22 hrs by ELISA; type: functional, cell-based; in short: as §2
# [5] = Cytotoxicity against human HL7702 cells assessed as inhibition of cell viability at 20 uM after 24 to 72 hrs by MTT assay; type: cell-based; conditions: l02, 20 µM
# In short: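 Human normal liver HL-7702 cells exposed to 20 μM compound for 24, 48 and 72 h; viability read by MTT.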
# Mus musculus [6] = experiment: Antiinflammatory activity against LPS-induced C57BL/6 mouse sepsis model assessed as increase in survival rate at 15 mg/kg, iv administered 15 mins after LPS injection measured for 7 days; type: functional
# In short: (§3)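 Mice received LPS 20 mg/kg iv. Test agent was given iv as its HCl salt at 15 mg/kg, either 15 min after LPS (line 1, therapeutic) or 15 min before LPS (line 2, preventive). Survival and body weight were recorded daily for 7 days. Data pool two experiments, n = 12 per group, compared with the LPS-alone group.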
# Mus musculus [7] = experiment: Antiinflammatory activity against LPS-induced C57BL/6 mouse sepsis model assessed as increase in survival rate at 15 mg/kg, iv administered 15 mins prior to LPS injection measured for 7 days; type: functional; in short: as §3
compound,measurement,setting,value
CCN(CC)CCn1c(-c2ccccc2OC)nc2cc(Cl)ccc21,inhibition at 10 µM,RAW264.7 [1],50%
CN1CCN(c2ccc3nc(-c4c[nH]c5ccccc45)[nH]c3n2)CC1,inhibition at 10 µM,RAW264.7 [1],50%
CCCn1c(-c2c[nH]c3ccc(Br)cc23)nc2ccc(N3CCN(C)CC3)nc21,IC50,RAW264.7 [2],1.99 µM
same,inhibition,RAW264.7 [2],Dose-dependent effect
same,inhibition at 10 µM,RAW264.7 [3],> 50%
same,IC50,RAW264.7 [4],1.21 µM
same,inhibition,RAW264.7 [4],Dose-dependent effect
same,inhibition at 10 µM,RAW264.7 [1],50%
same,Activity,[5],Toxic
Cc1ccc(-c2nc3ccc(N4CCN(C)CC4)nc3[nH]2)s1,inhibition at 10 µM,RAW264.7 [1],50%
CCCn1c(-c2c[nH]c3ncccc23)nc2ccc(N3CCN(C)CC3)nc21 [listing 1 of 2 here],inhibition,RAW264.7 [2],Dose-dependent effect
same,inhibition,RAW264.7 [4],Dose-dependent effect
CCCn1c(-c2cn(C)c3ccccc23)nc2ccc(N3CCOCC3)nc21,inhibition at 10 µM,RAW264.7 [1],50%
COc1ccccc1-c1nc2ccc(N3CCN(C)CC3)nc2[nH]1,inhibition at 10 µM,RAW264.7 [1],50%
CCCn1c(-c2ccc(OCCCN(C)C)cc2)nc2ccc(N3CCN(C)CC3)nc21,IC50,RAW264.7 [2],12.4 µM
same,inhibition,RAW264.7 [2],Dose-dependent effect
same,inhibition at 10 µM,RAW264.7 [3],> 50%
same,IC50,RAW264.7 [4],3.28 µM
same,inhibition,RAW264.7 [4],Dose-dependent effect
same,inhibition at 10 µM,RAW264.7 [1],50%
same,Activity,[5],Non-toxic
CCCn1c(-c2cn(C)c3ccccc23)nc2ccc(N3CCN(C)CC3)nc21,inhibition at 10 µM,RAW264.7 [1],50%
CCCn1c(-c2ccccc2F)nc2ccc(N3CCN(C)CC3)nc21,inhibition at 10 µM,RAW264.7 [1],50%
CCCn1c(-c2c[nH]c3ccccc23)nc2ccc(N3CCN(C)CC3)nc21,IC50,RAW264.7 [2],14.2 µM
same,inhibition,RAW264.7 [2],Dose-dependent effect
same,inhibition at 10 µM,RAW264.7 [3],81.4%
same,IC50,RAW264.7 [4],4.3 µM
same,inhibition,RAW264.7 [4],Dose-dependent effect
same,inhibition at 10 µM,RAW264.7 [1],64.8%
CCCn1c(-c2ccc(C)s2)nc2ccc(N3CCN(C)CC3)nc21,IC50,RAW264.7 [2],7.25 µM
same,inhibition,RAW264.7 [2],Dose-dependent effect
same,inhibition at 10 µM,RAW264.7 [3],> 50%
same,IC50,RAW264.7 [4],2.81 µM
same,inhibition,RAW264.7 [4],Dose-dependent effect
same,inhibition at 10 µM,RAW264.7 [1],50%
CCCn1c(-c2c[nH]c3ncccc23)nc2ccc(N3CCN(C)CC3)nc21 [listing 2 of 2 here],IC50,RAW264.7 [2],4.79 µM
same,inhibition at 10 µM,RAW264.7 [3],> 50%
same,IC50,RAW264.7 [4],1.62 µM
same,inhibition at 10 µM,RAW264.7 [1],50%
same,Activity,[5],Non-toxic
CCCn1c(-c2c[nH]c3ncccc23)nc2ccc(N3CCN(C)CC3)nc21.Cl,Activity,Mus musculus [6],50%
same,Activity,Mus musculus [7],50%
CCCn1c(-c2ccc(C)s2)nc2ccc(N3CCOCC3)nc21,inhibition at 10 µM,RAW264.7 [1],50%
CCCn1c(-c2ccccc2OC)nc2ccc(N3CCN(C)CC3)nc21,inhibition at 10 µM,RAW264.7 [1],50%
CCCn1c(-c2ccccc2Br)nc2ccc(N3CCN(C)CC3)nc21,inhibition at 10 µM,RAW264.7 [1],50%

# — ChEMBL document CHEMBL2321682, “Synthesis and Anti-inflammatory Evaluation of Novel Benzimidazole and Imidazopyridine Derivatives” (ACS Med Chem Lett, 2013)
